Data published in ChEMBL document CHEMBL3813658, “Texas Native Plants Yield Compounds with Cytotoxic Activities against Prostate Cancer Cells” (J Nat Prod, 2016).
Each block holds one compound with its values, some of them ahead of it. The source made the active and inactive calls. The rule behind the calls is not given here.

What was measured:
[1] = Antiproliferative activity against human PC3 cells after 48 hrs by sulforhodamine B assay; format: functional, cell-based; conditions: PC-3, 48 h
[2] = Antiproliferative activity against human DU145 cells after 48 hrs by sulforhodamine B assay; format: functional, cell-based; conditions: DU-145, 48 h
How it was run: (§1)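 Sulforhodamine B assay. DU 145 cells in IMEM/10% FBS and PC-3 cells in RPMI-1640/10% FBS, both kept at 37 °C with 5% CO2, seeded at predetermined densities and left to adhere overnight. Cells exposed 48 h to a concentration range or DMSO vehicle, then TCA-fixed and SRB-stained. Bound dye dissolved in Tris and read at 560 nm.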

[3] = Cell cycle arrest in human DU145 cells assessed as accumulation at G0/G1 phase at 5 times antiproliferative IC50 after 16 to 23 hrs by propidium iodide staining based flow cytometry (reference value: 50.4 +/- […]%); format: functional; conditions: DU-145
[4] = test system: DU-145; assay: Ratio of IC50 for human PC3 cells to IC50 for human DU145 cells; format: functional
[5] = Cytotoxicity against human PC3 cells assessed as reduction in cell density at 12.5 uM after 48 hrs by sulforhodamine B assay relative to control; format: functional; conditions: PC-3, 48 h; how it was run: as §1
[6] = Cytotoxicity against human DU145 cells assessed as reduction in cell density at 12.5 uM after 48 hrs by sulforhodamine B assay relative to control; format: functional; conditions: DU-145, 48 h; how it was run: as §1
[7] = test system: DU-145; assay: (§2) Inhibition of colony formation in human DU145 cells at antiproliferative IC90 incubated for 4 hrs followed by compound washout measured after 7 to 9 days by crystal violet staining based clonogenic assay relative to control; format: functional
How it was run: (§3)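 DU 145 cells plated at 150 per 60 mm plate and left to adhere about 24 h. Cells treated 4 h at the IC90 concentration, washed with fresh medium, then grown 7−9 days drug-free. Colonies stained with 0.5% crystal violet in 20% methanol, counted by imaging, and compared with vehicle-treated controls.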

[8] = Cell cycle arrest in human DU145 cells assessed as accumulation at S phase at 5 times antiproliferative IC50 after 16 to 23 hrs by propidium iodide staining based flow cytometry (reference value: 27.8 +/- 1%); format: functional; conditions: DU-145
How it was run: (§4)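 Cells harvested on ice, stained with Krishan's reagent (propidium iodide), and DNA content read by flow cytometry. Phase percentages derived from DNA histograms. n = 2–3 per compound, n = 5 for vehicle; error bars are SEM.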

[9] = Cell cycle arrest in human DU145 cells assessed as accumulation at G2/M phase at 5 times antiproliferative IC50 after 16 to 23 hrs by propidium iodide staining based flow cytometry (reference value: 21.8 +/- 1.5%); format: functional; conditions: DU-145; how it was run: as §4
[10] = test system: DU-145; assay: Disruption of mitotic spindle in human DU145 cells assessed as elongated and curved morphology at 5 times antiproliferative IC50 after 16 to 18 hrs by DAPI staining based immunofluorescence microscopy; format: functional, cell-based
How it was run: (§5)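 Cells fixed in ice-cold methanol, then stained with anti-β-tubulin and FITC secondary antibody; DNA stained with DAPI. Spindle morphology, metaphase DNA alignment and interphase microtubules assessed by fluorescence microscopy.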

[11] = test system: DU-145; assay: Effect on interphase microtubule in human DU145 cells at 5 times antiproliferative IC50 after 16 to 18 hrs by DAPI staining based immunofluorescence microscopy; format: functional, cell-based; how it was run: as §5
[12] = target: T1, Mitogen-activated protein kinase; ERK1/ERK2 (Homo sapiens) (UniProt P27361+P28482); assay: Activation of ERK1/2 in human DU145 cells assessed as increase in phosphorylation at Thr202/Tyr204 residue at antiproliferative IC90 after 4 hrs by fluorescence based intracellular signaling array method; format: cell-based; conditions: DU-145
How it was run: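 PathScan intracellular signaling array with fluorescent read-out. DU 145 cells treated for 4 h; lysates made with cell extraction buffer plus protease inhibitors, as for Western blots. Phospho-Erk1/2 at Thr202/Tyr204 scored.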

[13] = target: T1, Mitogen-activated protein kinase; ERK1/ERK2 (Homo sapiens); assay: Increase in ERK1/2 phosphorylation in human DU145 cells at antiproliferative IC90 after 2 to 18 hrs by Western blot analysis; format: cell-based; conditions: DU-145
How it was run: (§6)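 Equal protein run on SDS-PAGE and blotted to membrane. Probed with phospho-p44/42 and total p44/42 antibodies (1:1000) and HRP secondaries (1:5000), then quantified by densitometry.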

[14] = Cytotoxicity against human DU145 cells assessed as reduction in cell density at 61.3 uM after 48 hrs by sulforhodamine B assay relative to control; format: functional; conditions: DU-145, 48 h; how it was run: as §1
[15] = Cytotoxicity against human PC3 cells assessed as reduction in cell density at 61.7 uM after 48 hrs by sulforhodamine B assay relative to control; format: functional; conditions: PC-3, 48 h; how it was run: as §1
[16] = Cytotoxicity against human DU145 cells assessed as reduction in cell density at 61.7 uM after 48 hrs by sulforhodamine B assay relative to control; format: functional; conditions: DU-145, 48 h; how it was run: as §1
[17] = as §2; format: functional, DU-145; how it was run: as §3
[18] = test system: DU-145; assay: Disruption of mitotic spindle in human DU145 cells assessed as elongated and curved morphology at 2 times antiproliferative IC50 after 16 to 18 hrs by DAPI staining based immunofluorescence microscopy; format: functional, cell-based; how it was run: as §5
[19] = test system: DU-145; assay: Disruption of mitotic spindle in human DU145 cells assessed as incorrect alignment of DNA at metaphase at 2 times antiproliferative IC50 after 16 to 18 hrs by DAPI staining based immunofluorescence microscopy; format: functional, cell-based; how it was run: as §5
[20] = target: T2, Tubulin (Sus scrofa) (UniProt P02554+P02550); assay: Induction of porcine brain tubulin polymerization at 2 uM incubated for 1 hr by turbidimetric assay
How it was run: (§7)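 Purified porcine brain tubulin (2 mg/mL) in GPEM buffer with 1 mM GTP, polymerized for 1 h at 37 °C with 1% DMSO vehicle or compound at 2 or 20 μM. Turbidity followed as absorbance at 340 nm; initial rate and total polymer assessed.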

[21] = target: T2, Tubulin (Sus scrofa); assay: Induction of porcine brain tubulin polymerization at 20 uM incubated for 1 hr by turbidimetric assay; how it was run: as §7
[22] = target: T2, Tubulin (Sus scrofa); assay: Effect on total porcine brain tubulin polymer level at 20 uM incubated for 1 hr by turbidimetric assay; how it was run: as §7
[23] = Cytotoxicity against human PC3 cells assessed as reduction in cell density after 48 hrs by sulforhodamine B assay relative to control; format: functional, PC-3; how it was run: as §1
[24] = Cytotoxicity against human DU145 cells assessed as reduction in cell density after 48 hrs by sulforhodamine B assay relative to control; format: functional, DU-145; how it was run: as §1
[25] = test system: DU-145; assay: Disruption of mitotic spindle in human DU145 cells assessed as incorrect alignment of DNA at metaphase at 5 times antiproliferative IC50 after 16 to 18 hrs by DAPI staining based immunofluorescence microscopy; format: functional, cell-based; how it was run: as §5
[26] = target: T1, Mitogen-activated protein kinase; ERK1/ERK2 (Homo sapiens); assay: Increase in ERK1/2 phosphorylation in human DU145 cells at antiproliferative IC90 up to 2 hrs by Western blot analysis; format: cell-based; conditions: DU-145; how it was run: as §6

T2 sequence (P02550 whole entry, looked up): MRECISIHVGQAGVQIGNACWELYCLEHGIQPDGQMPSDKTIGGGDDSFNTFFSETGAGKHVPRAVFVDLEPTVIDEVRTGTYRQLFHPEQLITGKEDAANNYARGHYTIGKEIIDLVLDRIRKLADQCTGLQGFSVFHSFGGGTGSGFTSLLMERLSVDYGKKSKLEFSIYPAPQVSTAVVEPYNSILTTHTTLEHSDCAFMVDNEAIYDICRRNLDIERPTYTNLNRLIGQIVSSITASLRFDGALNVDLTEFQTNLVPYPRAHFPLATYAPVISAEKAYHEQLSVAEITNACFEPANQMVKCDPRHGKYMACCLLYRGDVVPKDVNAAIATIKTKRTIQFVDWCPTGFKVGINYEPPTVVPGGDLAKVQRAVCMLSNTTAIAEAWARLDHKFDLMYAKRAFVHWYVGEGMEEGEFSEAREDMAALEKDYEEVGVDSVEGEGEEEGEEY
T2 sequence (P02554 whole entry, looked up): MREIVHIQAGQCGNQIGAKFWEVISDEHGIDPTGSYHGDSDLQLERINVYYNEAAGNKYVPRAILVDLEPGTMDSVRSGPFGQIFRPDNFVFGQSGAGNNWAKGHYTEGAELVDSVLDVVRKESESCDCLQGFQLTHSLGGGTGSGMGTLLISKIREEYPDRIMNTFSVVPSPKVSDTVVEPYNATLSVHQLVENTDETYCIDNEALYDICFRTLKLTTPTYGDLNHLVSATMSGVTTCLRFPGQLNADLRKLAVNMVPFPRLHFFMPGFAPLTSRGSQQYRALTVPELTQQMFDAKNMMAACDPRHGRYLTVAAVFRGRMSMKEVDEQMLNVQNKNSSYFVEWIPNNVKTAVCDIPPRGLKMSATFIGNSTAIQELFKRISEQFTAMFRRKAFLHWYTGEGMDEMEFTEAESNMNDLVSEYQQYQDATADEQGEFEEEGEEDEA
T1 sequence (P27361 whole entry, looked up): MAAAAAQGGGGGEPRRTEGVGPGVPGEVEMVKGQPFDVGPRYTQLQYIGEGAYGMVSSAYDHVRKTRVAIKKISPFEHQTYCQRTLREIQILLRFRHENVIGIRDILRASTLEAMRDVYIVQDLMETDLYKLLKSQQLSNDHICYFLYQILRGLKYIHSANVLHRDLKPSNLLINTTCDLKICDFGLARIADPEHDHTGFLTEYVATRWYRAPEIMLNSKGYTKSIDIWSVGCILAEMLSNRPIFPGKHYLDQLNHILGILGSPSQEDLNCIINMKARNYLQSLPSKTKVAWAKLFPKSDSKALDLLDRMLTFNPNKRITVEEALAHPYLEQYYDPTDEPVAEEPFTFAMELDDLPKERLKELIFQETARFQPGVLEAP
T1 sequence (P28482 whole entry, looked up): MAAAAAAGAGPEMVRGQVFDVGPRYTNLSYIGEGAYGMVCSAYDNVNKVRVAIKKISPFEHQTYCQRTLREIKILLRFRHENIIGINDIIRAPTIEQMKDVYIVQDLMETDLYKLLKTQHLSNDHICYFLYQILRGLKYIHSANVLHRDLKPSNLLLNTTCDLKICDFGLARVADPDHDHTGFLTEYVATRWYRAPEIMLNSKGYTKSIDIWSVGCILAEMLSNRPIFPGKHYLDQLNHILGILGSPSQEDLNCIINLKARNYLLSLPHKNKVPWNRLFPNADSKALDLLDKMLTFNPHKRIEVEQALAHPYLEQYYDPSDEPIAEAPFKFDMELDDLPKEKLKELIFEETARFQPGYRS

SMILES: CC(C)[C@@H]1CC[C@@]2(C)CCC[C@@](C)(O)[C@@H]2[C@@H]1OC(=O)/C=C/c1ccc(O)cc1
IC50 [1]: 4 µM
IC50 [2]: 5.2 µM
Activity [3]: 51.5%
Ratio IC50 [4]: 0.77
inhibition at 12.5 µM [5]: 84%
inhibition at 12.5 µM [6]: 84%
inhibition [7]: inactive
Activity [8]: 24.9%
Activity [9]: 23.5%
Activity [10]: inactive
Activity [11]: inactive
Activity [12]: Active
Activity [13]: inactive

SMILES: CC(C)(O)C(O)Cc1c(O)ccc(C(=O)/C=C/c2ccccc2)c1O (stereo not drawn)
IC50 [1]: 35 µM
IC50 [2]: 25.5 µM
Ratio IC50 [4]: 1.4
inhibition at 61.3 µM [14]: 46%

SMILES: CC(=O)O[C@H]1C(=O)[C@@]2(C)[C@H]([C@H](OC(=O)c3ccccc3)[C@]3(O)C[C@H](OC(=O)[C@H](O)[C@@H](NC(=O)c4ccccc4)c4ccccc4)C(C)=C1C3(C)C)[C@]1(OC(C)=O)CO[C@@H]1C[C@@H]2O [PACLITAXEL]
IC50 [2]: 0.0038 µM

SMILES: C=C1C(=O)O[C@H]2C/C(COC(=O)C(C)C)=C/CC[C@]3(C)O[C@H]3[C@@H](O)[C@H]12
IC50 [1]: 4.7 µM
IC50 [2]: 1.7 µM
Activity [3]: 34.4%
Ratio IC50 [4]: 2.8
inhibition (INH) [23]: 30%
inhibition (INH) [24]: 20%
inhibition (INH) [17]: 42%
Activity [8]: 31.2%
Activity [9]: 34.5%
Activity [10]: Active
Activity [25]: Active
Activity [20]: inactive
Activity [21]: inactive
Activity [12]: Active
Activity [13]: Active

SMILES: C=C(C)C(=O)OC/C1=C\CC[C@]2(C)O[C@H]2[C@@H](O)[C@@H]2C(=C)C(=O)O[C@H]2C1
IC50 [1]: 12 µM
IC50 [2]: 3.7 µM
Activity [3]: 32.8%
Ratio IC50 [4]: 3.2
inhibition (INH) [23]: 30%
inhibition (INH) [24]: 20%
inhibition (INH) [17]: 23%
Activity [8]: 32.7%
Activity [9]: 34.5%
Activity [10]: Active
Activity [25]: Active
Activity [20]: inactive
Activity [21]: inactive
Activity [12]: Active
Activity [26]: Active

Continued, in another order:

Activity [20]: inactive
Activity [21]: Active
Activity [22]: inactive
SMILES: C=C(C)C(O)Cc1c(O)ccc(C(=O)/C=C/c2ccccc2)c1O (stereo not drawn)
IC50 [1]: 11 µM
IC50 [2]: 7 µM
Activity [3]: 37.8%
Ratio IC50 [4]: 1.6
inhibition at 61.7 µM [15]: 84%
inhibition at 61.7 µM [16]: 84%
inhibition (INH) [17]: 44%
Activity [8]: 28.8%
Activity [9]: 33.4%
Activity [18]: Active
Activity [19]: Active

Activity [20]: inactive
Activity [21]: inactive
Activity [12]: Active
Activity [26]: Active
Activity [13]: inactive
SMILES: C=C(C)C(=O)O[C@H]1C/C(C=O)=C\CC/C(C)=C/[C@H]2OC(=O)C(=C)[C@H]12
IC50 [1]: 3 µM
IC50 [2]: 1.8 µM
Activity [3]: 46.4%
Ratio IC50 [4]: 1.7
inhibition (INH) [23]: 20%
inhibition (INH) [24]: 20%
inhibition (INH) [17]: 98%
Activity [8]: 27.2%
Activity [9]: 26.4%
Activity [10]: Active
Activity [25]: Active
